# The list is not random: actives were taken first. Their share in the collection is about 1.6%.
# Mdm2 ligase inh: Mdm2 E3 ligase (human) inhibition; AID 1230; signal enhancement, % at 5 µM; hit rate 0.11% among 210,000; cell-based MDM2 ubiquitination luciferase reporter, 2 h; 0 = plate control, 100 = twice control, blank-subtracted; Q00987;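 active = signal enhancement of 30% or more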;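 also: luminescence tracks abundance of the self-degrading MDM2-luciferase fusion protein; higher signal means inhibition of MDM2 E3 ligase activity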
# Target sequence (Q00987 whole entry, looked up, the tested form may be a part): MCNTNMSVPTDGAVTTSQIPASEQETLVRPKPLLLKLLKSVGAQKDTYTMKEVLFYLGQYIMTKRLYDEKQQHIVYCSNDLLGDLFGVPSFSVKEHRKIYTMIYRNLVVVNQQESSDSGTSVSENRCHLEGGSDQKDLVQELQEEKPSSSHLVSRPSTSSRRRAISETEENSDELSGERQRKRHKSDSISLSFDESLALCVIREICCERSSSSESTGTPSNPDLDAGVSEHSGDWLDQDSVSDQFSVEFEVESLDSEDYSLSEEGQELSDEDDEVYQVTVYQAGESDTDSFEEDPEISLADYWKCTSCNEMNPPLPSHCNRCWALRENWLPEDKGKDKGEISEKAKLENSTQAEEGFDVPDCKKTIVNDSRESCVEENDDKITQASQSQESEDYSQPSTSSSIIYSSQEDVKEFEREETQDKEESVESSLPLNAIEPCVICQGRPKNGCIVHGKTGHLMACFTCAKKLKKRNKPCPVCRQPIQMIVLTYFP
#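 Test system: mammalian cells stably expressing self-ubiquitinating, self-degrading MDM2 E3–luciferase fusion; Amount: 2000 cells in each well; Medium: DMEM; Schedule: 4 h settle plus 2 h compound, 37 °C; Technique: SteadyLite luciferase luminescence after 15 min room-temperature reagent incubation; Benchmarks: plate control and blank wells.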
# Pf gamet viab: kills late stage P. falciparum gametocytes; P. falciparum stage V gametocytes, ATP luminescence, 24 h; inhibition, % at 10.9 µM; hit rate 0.065% among 150,000; AID 743093;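 active = inhibition above the mean plus 3 SD of compounds within the control limits, set per campaign, cut at about 38% in these data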;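 also: 0% = DMSO wells and 100% = medium only without gametocytes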
# TNF necrop inh: TNF-alpha cell death inhibition in Jurkat FADD-/- cells | Jurkat FADD-/- TNF necroptosis rescue, ATP luminescence, 24 h; 0 = TNF only, 100 = no-TNF cells | activation (protection from cell death), % at 10 µM | hit rate 0.068% among 220,000;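 active = activation, meaning protection from cell death, of at least 50% relative to plate controls; inactive = activation below 50%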;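 also: necroptosis triggered by 40 ng/mL TNF-alpha added together with compound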
# zVAD death inh: L929 zVAD cell death inhibition; viability rescue, % at 10 µM; AID 1377; hit rate 0.38% among 220,000; L929 zVAD necroptosis rescue, ATP luminescence, 24 h; with zVAD 60 µM;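 active = activation, scaled between plate controls, above about 75%, limit read from the data; inactive = activation under that limit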;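 also: 0% = zVAD with DMSO and 100% = DMSO alone without zVAD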
# Wee1 stabilizer: blocks degradation of human Wee1 kinase. P30291. reporter increase, % at 5 µM. hit rate 1.2% among 220,000. HeLa Luc-Wee1K328M stability, luciferase luminescence; 100% = proteasome inhibitor MG132 effect;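 active = activation above the mean of all tested compounds plus 3 SD, set per screening run, cut at about 8.8% in these data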;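 also: cells exposed to compound for 20 h before luminescence read; 0% = DMSO alone and 100% = MG132 at 30 µM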
# Wee1 degr conf: human Wee1 degradation inhibition, confirmation. shares compounds with Wee1 stabilizer. HeLa Luc-Wee1K328M degradation, luminescence; vehicle 0%, proteasome-blocked wells 100%. activation, % at 5 µM. hit rate 4% among 1,100. AID 1410; in the data active = activation above about 8.9%
# zVAD necrop conf: confirmed blocker of zVAD induced death in L929 cells | shares compounds with zVAD death inh | L929 zVAD-induced necroptosis rescue, ATP luminescence, 24 h | activation (protection from necroptosis), % at 10 µM | hit rate 16% among 760;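 active = mean protection from necroptosis of at least 50% over duplicate tests; inactive = mean protection below 50%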;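 also: 0% = cells with zVAD alone and 100% = vehicle cells without zVAD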
# * hit, by the source's call; x = not tested or not shown.
SMILES,Mdm2 ligase inh,Pf gamet viab,TNF necrop inh,zVAD death inh,Wee1 stabilizer,zVAD necrop conf,others
COc1ccc(OC)c2[nH]c(=O)c(CCNC(=O)C(C)C)cc12,-24,x,2,1,-1,x,
O=C(Nc1cc(=O)[nH]c2ncnn12)c1ccco1,-8,9,1,2,5,x,
Clc1ccccc1-c1ccc2ncnc(NCc3cccnc3)c2c1,x,19,x,x,x,x,
CC(=O)Nc1cccc(-c2csc(Nc3ncccn3)n2)c1,-17,x,6,80*,13*,5,Wee1 degr conf=5
CC(C)NC(=O)NC(=O)COC(=O)/C=C/c1ccc2c(c1)OCO2,x,3,0,40,1,x,
CC(=O)Nc1ccc(/C=N/Nc2nc3ccccc3s2)cc1,-20,-8,63*,82*,13*,83*,Wee1 degr conf=10*
CC(=O)Nc1nc2ccc(Br)cc2s1,4,-2,-4,80*,1,35,
CC1=NN(C(=O)c2nn(C)cc2Br)C(O)(C(F)(F)F)C1 (centres undefined),-1,14,0,1,-1,x,
Cc1occc1C(=O)N/N=C/C(Br)=C\c1ccccc1,-23,11,2,0,28*,x,Wee1 degr conf=5
Cc1ccc(OCCCCn2c(CO)nc3ccccc32)cc1,-39,-19,1,6,-2,x,
NC(=O)C1=C[C@H](c2ccc(Br)cc2)C[C@H](OCc2ccc(CO)cc2)O1,x,x,2,0,11*,x,Wee1 degr conf=0
COc1ccc(-c2ccc(SCc3ccccn3)nn2)cc1OC,-12,-3,1,18,9,x,
O=[N+]([O-])c1cccc(/C=N/Nc2ccccn2)c1,-25,x,23,26,1,x,
COc1ccc(/C=N/Nc2ccccn2)cc1OC,-12,3,53*,88*,1,89*,
Nc1[nH]nc2nc(N3CCCC3)nc(-c3ccccc3)c12,-5,x,2,16,-2,x,
CC(=O)c1sc(NC(=O)c2ccc(C(C)(C)C)cc2)nc1C,-27,-10,3,75*,-1,1,
CCCC(=O)Nc1nc2ccc3nc(C)sc3c2s1,-19,x,5,91*,8,0,
O=C(C1=NNCC1c1ccccc1)C1CO1 (centres undefined),17,3,91*,99*,-2,90*,
Oc1[nH]c2ccccc2c1/C=N/c1nccs1,-12,-23,-4,76*,-3,35,
Cc1cc2ncn(/N=C/c3cccnc3)c2cc1C,10,x,-2,76*,-1,36,
CC(C)NC(=O)CNc1ccc(C(F)(F)F)cc1[N+](=O)[O-],0,-8,-1,2,1,x,
Cc1ncoc1C(=O)Nc1ncc([N+](=O)[O-])s1,-49,-3,-1,0,14*,x,Wee1 degr conf=8
C(=N\Nc1nc2ccccc2s1)/c1cccs1,-12,x,10,82*,14*,10,Wee1 degr conf=5
COc1cc(NC(C)=O)ccc1NC(=O)c1cc2ccccc2o1,x,-1,x,x,x,x,
Cc1cc(NC(=O)c2cccc(Oc3ccccc3)c2)n[nH]1,-25,-42,13,78*,3,5,
NC(=O)CC(NC(=O)c1ccccc1)c1ccc(N2CCC(Cc3ccccc3)CC2)c([N+](=O)[O-])c1 (centres undefined),x,-39,x,x,x,x,
Cc1nc(-c2ccc(S(=O)(=O)Nc3cc(S(=O)(=O)N(C)C)ccc3C)s2)cs1,4,6,1,2,-2,x,
COc1cc(/C=N/NC(=O)CN(Cc2ccccc2)S(=O)(=O)c2ccc3c(c2)OCCO3)ccc1O,-2,5,1,1,1,x,

# Screening results deposited in PubChem BioAssay by several laboratories.
